Laboratory results as given in article PMC5652303 (European journal of medicinal chemistry, 2017).
Where “and” joins values, the source holds several entries; their conditions need not be identical. Identical values can stand only once.

Experiments:
[1] = tested on: normal lymphocytes; assay: Viability of normal lymphocytes, annexin/PI binding assay; type: cell-based, human; conditions: healthy donors (n=2), 10 µM, 24 hours
In short: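 Lymphocytes were separated from healthy donors' peripheral blood on a Ficoll-hypaque gradient and suspended in RPMI with 10% autologous plasma. After compound exposure, the percentage of viable cells was scored by annexin V/propidium iodide binding.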

[2] = tested on: 49-mer DNA duplex 25; assay: H2O2-induced DNA interstrand cross-link; type: biochemical; conditions: for DNA ICL cross-linking yield without H2O2: no H2O2, duplex 25, pH 8 phosphate buffer; for Kinetics of ICL formation: Time of completion: phosphate buffer pH 8; for ICL formation rate constant relative to 1a: rate constants of Table 1
In short: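 The 32P-labelled strand (0.5 µM) was annealed to 1.5 equiv of complement at 65 °C for 3 min in 10 mM potassium phosphate pH 7 with 100 mM NaCl, then cooled slowly overnight. Duplex, NaCl, potassium phosphate (pH 6–8), H2O2 and compound (100 µM–2 mM, in CH3CN) were incubated 24 h; some runs went 48 h. Reactions were quenched with 90% formamide loading buffer and run on 20% denaturing PAGE with phosphorimaging. Yields were corrected for the no-H2O2 control.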

[3] = tested on: H2AX phosphorylation at Ser139; assay: DNA damage response: H2AX phosphorylation in CLL lymphocytes, flow cytometry; type: cell-based, human; conditions: 10 µM, 24 hours
In short: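 Lymphocytes were isolated from CLL patients' peripheral blood on a Ficoll-hypaque gradient and held in RPMI with 10% autologous plasma. After compound exposure, cells were washed in PBS, fixed in ice-cold 70% ethanol and stored at −20 °C. They were then permeabilised, stained with FITC anti-H2AX Ser139 antibody, and analysed by flow cytometry.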

[4] = tested on: ovarian cancer SKOV3 cell; assay: Cytotoxicity in SKOV3 cells; type: cell-based; conditions: for IC50: Homo sapiens, SK-OV-3; for Cytotoxicity (initial test): SKOV3 cells
In short: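 Cells grown in RPMI 1640 with 5% FBS and 2 mM L-glutamine, seeded at 5,000–10,000 cells/well in 384-well plates, and left 2–3 h at 37 °C, 5% CO2. Compounds were made as 20 mM DMSO stocks and serially diluted 2-fold ten times, then added at 1:100. After 48 h, viability was read by CellTiter-Glo luminescence after 10 min at room temperature. IC50 came from four-parameter nonlinear regression.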

[5] = Monomer reaction with H2O2 by NMR analysis; type: physicochemical; conditions: for Disappearance of starting materials: Time of completion / Disappearance of starting materials: kobs / QM formation: Time of completion / QM formation: kobs: DMSO/deuterated phosphate buffer pH 8 (3:2), with H2O2; for Time to completion of reaction with H2O2 (oxidative deboronation): phosphate buffer pH 8 in D2O/DMSO 2:3, SI Figures S14, 15, 17, 18
[6] = Chemical stability of the compounds; type: physicochemical; conditions: for Hydrolysis of the acetate group: NMR, phosphate buffer pH 8 in D2O/DMSO 2:3, before addition of H2O2
[7] = tested on: 60 human cancer cell lines; assay: NCI DTP in vitro cancer cell screen; type: cell-based; conditions: 10 µM, most of the 60 cell lines
In short: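 NCI DTP screen. Human tumour cell lines were grown in RPMI 1640 with 5% FBS and 2 mM L-glutamine. Cells were plated in 96-well plates at 5,000–40,000 cells/well, set by each line's doubling time, and treated at a single 10 µM dose.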

[8] = tested on: breast cancer MDA-MB-468; assay: Cytotoxicity towards tumor cells; type: cell-based; conditions: Homo sapiens, MDA-MB-468, 48 h

SMILES	Toxicity to normal lymphocytes [1]	DNA ICL cross-linking yield without H2O2 ([2]; 2 mM compound, 37 °C)	Kinetics of ICL formation: Time of completion [2] [min]	Induction of DNA damage response (H2AX phosphorylation) [3]	IC50 [4] [µM]	Disappearance of starting materials: Time of completion [5] [min]	Disappearance of starting materials: kobs [5]	QM formation: Time of completion [5] [min]	QM formation: kobs [5]	Hydrolysis of the acetate group [6]	Cytotoxicity (initial test) [4]	Chemical stability [6]	also measured
CC1(C)OB(c2c(CBr)cccc2CBr)OC1(C)C [1a]	no significant toxicity	0%	600	induction of DNA damage response	6.3	60	39.0 ± 1.5 10^−5 s^−1	60	9.5 ± 0.2 10^−5 s^−1	–	–	–	–
CC(=O)OCc1cccc(COC(C)=O)c1B1OC(C)(C)C(C)(C)O1 [1b, (2-(4,4,5,5-Tetramethyl-1,3,2-dioxaborolan-2-yl)-1,3-phenylene)bis(methylene) diacetate]	–	–	–	–	–	240	19.4 ± 1.2 10^−5 s^−1	240	–	hydrolyzed prior to addition of H2O2	not cytotoxic	–	–
COc1cc(CBr)c(B2OC(C)(C)C(C)(C)O2)c(CBr)c1 [2a, 2-(2,6-Bis(bromomethyl)-4-methoxyphenyl)-4,4,5,5-tetramethyl-1,3,2-dioxaborolane]	no significant toxicity	–	240	induction of DNA damage response	5.2	42	56.7 ± 4.3 10^−5 s^−1	50	38.3 ± 2.2 10^−5 s^−1	–	–	chemically stable	ICL formation rate constant relative to 1a [2]: 2–3 times; Growth percentage of most cell lines, single dose screening [7]: less than 50%
COc1cc(COC(C)=O)c(B2OC(C)(C)C(C)(C)O2)c(COC(C)=O)c1 [2b, (5-Methoxy-2-(4,4,5,5-tetramethyl-1,3,2-dioxaborolan-2-yl)-1,3-phenylene)bis(methylene) diacetate]	–	–	–	–	–	480	9.1 ± 0.6 10^−5 s^−1	480	–	hydrolyzed prior to addition of H2O2	not cytotoxic	–	Time to completion of reaction with H2O2 (oxidative deboronation) [5]: not finished within one hour
COc1cc(OC)c(CBr)c(B2OC(C)(C)C(C)(C)O2)c1CBr [3a, 2-(2,6-Bis(bromomethyl)-3,5-dimethoxyphenyl)-4,4,5,5-tetramethyl-1,3,2-dioxaborolane]	–	17 ± 3% and 17%	–	–	–	–	–	–	–	–	–	not stable and easily decomposed even at 0 °C	–
COc1c(CBr)c(B2OC(C)(C)C(C)(C)O2)c(CBr)c(OC)c1OC [4a, 2-(2,6-Bis(bromomethyl)-3,4,5-trimethoxyphenyl)-4,4,5,5-tetramethyl-1,3,2-dioxaborolane]	–	0%	–	–	–	–	–	–	–	–	not cytotoxic	more stable than 3a	DNA ICL cross-linking yield with H2O2 ([2]; 2 mM compound, 2 mM H2O2, duplex 25, pH 8 phosphate buffer, 37 °C): 0%; ICL yield after incubation of ICL products at pH 6 ([2]; ICLs generated at pH 6, then incubated at pH 6, 37 °C, 24 h): remained unchanged; ICL yield after incubation of ICL products at pH 8 ([2]; ICLs generated at pH 6, then incubated at pH 8, 37 °C, 24 h): 3.0 ± 0.5%; ICL yield of ICL products generated with 4a at pH 6 ([2]; duplex 25, generated at pH 6, before further incubation): 16.6 ± 1.0%; DNA ICL product formation at pH 7 or higher pH ([2]; with H2O2, pH 7 or higher): not formed
CC1(C)OB(c2c(CBr)cc(O)cc2CBr)OC1(C)C [5a, 3,5-Bis(bromomethyl)-4-(4,4,5,5-tetramethyl-1,3,2-dioxaborolan-2-yl)phenol]	no significant toxicity	–	300	induction of DNA damage response	3.8	40	61.7 ± 3.2 10^−5 s^−1	40	58.3 ± 4.3 10^−5 s^−1	–	–	relatively stable	ICL formation rate constant relative to 1a [2]: 2–3 times
CC(=O)OCc1cc(O)cc(COC(C)=O)c1B1OC(C)(C)C(C)(C)O1 [5b, (5-Hydroxy-2-(4,4,5,5-tetramethyl-1,3,2-dioxaborolan-2-yl)-1,3-phenylene)bis(methylene) diacetate]	–	–	–	–	–	480	8.3 ± 0.5 10^−5 s^−1	480	–	hydrolyzed prior to addition of H2O2	–	–	Time to completion of reaction with H2O2 (oxidative deboronation) [5]: not finished within one hour
O=C(O)CCCc1ccc(N(CCCl)CCCl)cc1 [Chlorambucil, chlorambucil]	–	–	–	–	–	–	–	–	–	–	–	–	IC50 [8]: 34.4 µM
N[C@@H](Cc1ccc(N(CCCl)CCCl)cc1)C(=O)O [Melphalan, melphalan]	–	–	–	–	–	–	–	–	–	–	–	–	IC50 [8]: 48.7 µM
